Results taken from ChEMBL document CHEMBL4251558, “Synthesis and preliminary antiproliferative activity of new pteridin-7(8H)-one derivatives” (Eur J Med Chem, 2018).

Tests used:
Assay type in all cases: functional, cell-based
MKN-45 = experiment: Antiproliferative activity against human MKN45 cells assessed as decrease in cell viability after 48 hrs by MTT assay; settings: MKN-45, 48 h
Procedure, shortened: (§1)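 Cells in exponential growth seeded at 3000 per well and allowed 24 h. Medium then replaced with fresh medium holding a range of compound concentrations, followed by 48 h incubation. Viability read by MTT at 570 nm. IC50 is the concentration giving 50% inhibition of proliferation, reported as mean ± SD of three independent experiments.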

MGC-803 = experiment: Antiproliferative activity against human MGC803 cells assessed as decrease in cell viability after 48 hrs by MTT assay; settings: MGC-803, 48 h; procedure, shortened: as §1
ECa-109 cell line = experiment: Antiproliferative activity against human EC109 cells assessed as decrease in cell viability after 48 hrs by MTT assay; settings: ECa-109, 48 h; procedure, shortened: as §1
NCI-H1650 = experiment: Antiproliferative activity against human NCI-H1650 cells assessed as decrease in cell viability after 48 hrs by MTT assay; settings: NCI-H1650, 48 h; procedure, shortened: as §1

Row | IC50 (MKN-45) | IC50 (MGC-803) | IC50 (NCI-H1650) | Structure (SMILES) | IC50 (ECa-109 cell line)
1 | 9.97 µM | 13.8 µM | > 64 µM | CCCSc1nc(N2CCN(C)CC2)c2ncc(=O)n(CCCc3ccccc3)c2n1 | 18.3 µM
2 | 14.7 µM | 19.4 µM | 51.8 µM | CCCSc1nc(Nc2ccccc2OC)c2ncc(=O)n(Cc3ccccc3)c2n1 | > 64 µM
3 | 15.4 µM | 18.7 µM | > 64 µM | CCCSc1nc(N2CCN(Cc3ccccc3)CC2)c2ncc(=O)n(Cc3ccccc3)c2n1 | > 64 µM
4 | 11.6 µM | > 64 µM | 54.9 µM | CCCSc1nc(N2CCN(C)CC2)c2ncc(=O)n(Cc3ccco3)c2n1 | 24 µM
5 | 17.9 µM | 53.7 µM | 51.8 µM | CCCSc1nc(N2CCN(C)CC2)c2ncc(=O)n(CC3CCCCC3)c2n1 | > 64 µM
6 | > 64 µM | 49.6 µM | > 64 µM | CCCSc1nc(N2CCOCC2)c2ncc(=O)n(Cc3ccccc3)c2n1 | > 64 µM
7 | 39.2 µM | > 64 µM | > 64 µM | CCCNc1nc(SCCC)nc2c1ncc(=O)n2Cc1ccccc1 | > 64 µM
8 | > 64 µM | 34.7 µM | 54.8 µM | CCCSc1nc(N2CCSCC2)c2ncc(=O)n(Cc3ccccc3)c2n1 | > 64 µM
9 | 21 µM | 30.4 µM | > 64 µM | CCCSc1nc(NCC2CCCCC2)c2ncc(=O)n(Cc3ccccc3)c2n1 | 36 µM
